Test [1] deals with Klebsiella pneumoniae. As to the kind of experiment: Antibacterial activity against carbapenem-resistant Klebsiella pneumoniae clinical isolate 5 assessed as reduction in bacterial growth incubated for 16 to 20 hrs by CLSI-based broth microdilution method. It counts as functional. As to conditions: time 16-20 hrs. In short, it runs like this:
(§1)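 Clinical isolates tested by broth microdilution in cation-adjusted Mueller-Hinton broth. Cultures grown 4-6 h (~10^8 CFU/mL) were diluted to ~10^6 CFU/mL and mixed 1:1 with compound serial dilutions made from 256 down to 0.5 µg/mL (pre-mixing). Plates held at 37 °C for 16-20 h, then read for growth. Each concentration run in duplicate, whole experiment at least twice.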
In general terms: Broth dilution looks for growth in wells or tubes with falling amounts of substance.

The subject of test [2] is Enterobacteriaceae. As to the kind of experiment: Antibacterial activity against NDM1 producing carbapenem-resistant Enterobacteriaceae clinical isolate 5 assessed as reduction in bacterial growth incubated for 16 to 20 hrs by CLSI-based broth microdilution method. It counts as functional. As to conditions: time 16-20 hrs. In short, it runs like this: as §1
For test [3], the system named is Staphylococcus aureus. As to the kind of experiment: Bactericidal activity against early exponential phase of Staphylococcus aureus ATCC 29213 at 4X MIC measured after 6 hrs by time-kill kinetic assay. It counts as functional, organism-based. In short, it runs like this: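 S. aureus ATCC 29213 overnight culture diluted 1:10,000 in MHB and shaken at 225 rpm, 37 °C for 2 h to early exponential phase. Exposed to compound at 4× MIC in tubes, 37 °C, 225 rpm. Samples spun down, resuspended in PBS, plated as ten-fold dilutions on MHA overnight at 37 °C, and CFU/mL counted. Biological replicates.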

The test system of test [4] is Enterobacteriaceae. As to the kind of experiment: Antibacterial activity against NDM1 producing carbapenem-resistant Enterobacteriaceae clinical isolate 3 assessed as reduction in bacterial growth incubated for 16 to 20 hrs by CLSI-based broth microdilution method. It counts as functional. The note with it: time 16-20 hrs. In short, it runs like this:
as §1

Test [5] concerns Cell membrane. As to the kind of experiment: Induction of inner membrane permeabilization in Staphylococcus aureus ATCC 29213 at 20 ug/ml measured for 12 mins by propidium iodide staining based fluorescence microscopic analysis. As to conditions: dose 20.0 µg/ml. In short, it runs like this:
(§2)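 Mid-log bacteria were washed and resuspended at ~10^8 CFU/mL and preincubated with propidium iodide (10 µM stock) for 30 min (S. aureus) or 40 min (E. coli). Fluorescence (ex 535/em 617 nm) was read on a plate for an 8 min baseline, then every 2 min for 12 min after compound at 20 µg/mL final. Water served as control.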

The subject of test [6] is Enterococcus faecalis. Nature of the test: Antibacterial activity against Enterococcus faecalis ATCC 29212 assessed as reduction in bacterial growth incubated 16 to 20 hrs by CLSI-based broth microdilution method. It counts as functional. The note with it: time 16-20 hrs. In short, it runs like this:
(§3)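 Broth microdilution following CLSI, in cation-adjusted Mueller-Hinton broth. Inoculum from a 4-6 h culture (~10^8 CFU/mL), diluted to ~10^6 CFU/mL. Water stocks were serially diluted in MHB (256 to 0.5 µg/mL) and mixed 1:1 with the inoculum. Plates ran 16-20 h at 37 °C. MIC was read visually. Each concentration was tested in duplicate, and the experiment was repeated at least twice.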

The subject of test [7] is Cell membrane. Nature of the test: Induction of cytoplasmic membrane depolarization in Staphylococcus aureus ATCC 29213 at 20 ug/ml measured for 12 mins by DiSC35 dye-based fluorescence assay. It counts as subcellular. As to conditions: dose 20.0 µg/ml. In short, it runs like this:
(§4)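 Mid-log bacteria were washed and resuspended at ~10^8 CFU/mL: S. aureus in PBS, E. coli in 5 mM HEPES/5 mM glucose/100 mM KCl (1:1:1). Cells were loaded with diSC35 (10 µM stock) for 30 min (S. aureus) or 40 min (E. coli, plus EDTA). Fluorescence (ex 622/em 670 nm) was read for an 8 min baseline, then every 2 min for 12 min after compound at 20 µg/mL final. Water served as control.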

Test [8] deals with Klebsiella pneumoniae. Nature of the test: Antibacterial activity against carbapenem-resistant Klebsiella pneumoniae clinical isolate 4 assessed as reduction in bacterial growth incubated for 16 to 20 hrs by CLSI-based broth microdilution method. In kind it is functional. As to conditions: time 16-20 hrs. The gist of the method:
as §1

Test [9] deals with Klebsiella pneumoniae. As to the kind of experiment: Antibacterial activity against carbapenem-resistant Klebsiella pneumoniae clinical isolate 1 assessed as reduction in bacterial growth incubated for 16 to 20 hrs by CLSI-based broth microdilution method. In kind it is functional. As to conditions: time 16-20 hrs. The gist of the method:
as §1

The subject of test [10] is Enterobacteriaceae. Nature of the test: Antibacterial activity against NDM1 producing carbapenem-resistant Enterobacteriaceae clinical isolate 2 assessed as reduction in bacterial growth incubated for 16 to 20 hrs by CLSI-based broth microdilution method. In kind it is functional. The note with it: time 16-20 hrs. The gist of the method:
as §1

The test system of test [11] is Enterobacteriaceae. As to the kind of experiment: Antibacterial activity against NDM1 producing carbapenem-resistant Enterobacteriaceae clinical isolate 9 assessed as reduction in bacterial growth incubated for 16 to 20 hrs by CLSI-based broth microdilution method. In kind it is functional. The note with it: time 16-20 hrs. In short, it runs like this:
as §1

Test [12] deals with Klebsiella pneumoniae. As to the kind of experiment: Antibacterial activity against carbapenem-resistant Klebsiella pneumoniae clinical isolate 7 assessed as reduction in bacterial growth incubated for 16 to 20 hrs by CLSI-based broth microdilution method. The note with it: time 16-20 hrs. It counts as functional. In short, it runs like this: as §1
The subject of test [13] is Cell membrane. As to the kind of experiment: Induction of outer membrane permeabilization in Escherichia coli ATCC 25922 at 20 ug/ml measured for 12 mins by NPN dye based fluorescence assay. The note with it: dose 20.0 µg/ml. The gist of the method:
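Mid-log E. coli in HEPES/glucose/KCl at ~10^8 CFU/mL was preincubated 40 min with N-phenylnaphthylamine (10 µM stock). Fluorescence (ex 350/em 420 nm) was read for an 8 min baseline, then every 2 min for 12 min after compound at 20 µg/mL final. Water served as control.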

The subject of test [14] is Cell membrane. Nature of the test: Induction of inner membrane permeabilization in Escherichia coli ATCC 25922 at 20 ug/ml measured for 12 mins by propidium iodide staining based fluorescence microscopic analysis. As to conditions: dose 20.0 µg/ml. The gist of the method: as §2
The test system of test [15] is Klebsiella pneumoniae. As to the kind of experiment: Antibacterial activity against carbapenem-resistant Klebsiella pneumoniae clinical isolate 10 assessed as reduction in bacterial growth incubated for 16 to 20 hrs by CLSI-based broth microdilution method. In kind it is functional. The note with it: time 16-20 hrs. In short, it runs like this:
as §1

In test [16] the test system is Enterobacteriaceae. As to the kind of experiment: Antibacterial activity against NDM1 producing carbapenem-resistant Enterobacteriaceae clinical isolate 1 assessed as reduction in bacterial growth incubated for 16 to 20 hrs by CLSI-based broth microdilution method. In kind it is functional. As to conditions: time 16-20 hrs. In short, it runs like this:
as §1

The test system of test [17] is Enterobacteriaceae. As to the kind of experiment: Antibacterial activity against NDM1 producing carbapenem-resistant Enterobacteriaceae clinical isolate 10 assessed as reduction in bacterial growth incubated for 16 to 20 hrs by CLSI-based broth microdilution method. In kind it is functional. The note with it: time 16-20 hrs. The gist of the method: as §1
Test [18] deals with Enterobacteriaceae. Nature of the test: Antibacterial activity against NDM1 producing carbapenem-resistant Enterobacteriaceae clinical isolate 8 assessed as reduction in bacterial growth incubated for 16 to 20 hrs by CLSI-based broth microdilution method. It counts as functional. As to conditions: time 16-20 hrs. The gist of the method: as §1
Test [19] relates to Klebsiella pneumoniae. As to the kind of experiment: Antibacterial activity against carbapenem-resistant Klebsiella pneumoniae clinical isolate 2 assessed as reduction in bacterial growth incubated for 16 to 20 hrs by CLSI-based broth microdilution method. In kind it is functional. As to conditions: time 16-20 hrs. In short, it runs like this:
as §1

Test [20] concerns Cell membrane. Nature of the test: Induction of cytoplasmic membrane depolarization in Escherichia coli ATCC 25922 at 20 ug/ml measured for 12 mins by DiSC35 dye-based fluorescence assay. It counts as subcellular. As to conditions: dose 20.0 µg/ml. The gist of the method: as §4
Test [21] relates to Klebsiella pneumoniae. As to the kind of experiment: Antibacterial activity against carbapenem-resistant Klebsiella pneumoniae clinical isolate 3 assessed as reduction in bacterial growth incubated for 16 to 20 hrs by CLSI-based broth microdilution method. In kind it is functional. As to conditions: time 16-20 hrs. The gist of the method:
as §1

Test [22] has as its system Enterobacteriaceae. As to the kind of experiment: Antibacterial activity against NDM1 producing carbapenem-resistant Enterobacteriaceae clinical isolate 7 assessed as reduction in bacterial growth incubated for 16 to 20 hrs by CLSI-based broth microdilution method. In kind it is functional. The note with it: time 16-20 hrs. In short, it runs like this: as §1
For test [23], the system named is Klebsiella pneumoniae. As to the kind of experiment: Antibacterial activity against carbapenem-resistant Klebsiella pneumoniae clinical isolate 6 assessed as reduction in bacterial growth incubated for 16 to 20 hrs by CLSI-based broth microdilution method. It counts as functional. As to conditions: time 16-20 hrs. In short, it runs like this:
as §1

The subject of test [24] is Klebsiella pneumoniae. As to the kind of experiment: Antibacterial activity against carbapenem-resistant Klebsiella pneumoniae clinical isolate 9 assessed as reduction in bacterial growth incubated for 16 to 20 hrs by CLSI-based broth microdilution method. It counts as functional. The note with it: time 16-20 hrs. The gist of the method:
as §1

Test [25] concerns Salmonella enterica. As to the kind of experiment: Antibacterial activity against Salmonella enterica ATCC 8387 assessed as reduction in bacterial growth incubated for 16 to 20 hrs by CLSI-based broth microdilution method. The note with it: time 16-20 hrs. In kind it is functional. The gist of the method:
as §3

The test system of test [26] is Enterobacteriaceae. Nature of the test: Antibacterial activity against NDM1 producing carbapenem-resistant Enterobacteriaceae clinical isolate 4 assessed as reduction in bacterial growth incubated for 16 to 20 hrs by CLSI-based broth microdilution method. It counts as functional. As to conditions: time 16-20 hrs. The gist of the method: as §1
Test [27] concerns Escherichia coli. As to the kind of experiment: Antibacterial activity against Escherichia coli ATCC 25922 assessed as reduction in bacterial growth incubated 16 to 20 hrs by CLSI-based broth microdilution method. It counts as functional. As to conditions: time 16-20 hrs. In short, it runs like this:
as §3

Test [28] has as its system Enterobacteriaceae. As to the kind of experiment: Antibacterial activity against NDM1 producing carbapenem-resistant Enterobacteriaceae clinical isolate 6 assessed as reduction in bacterial growth incubated for 16 to 20 hrs by CLSI-based broth microdilution method. In kind it is functional. The note with it: time 16-20 hrs. In short, it runs like this:
as §1

The subject of test [29] is Klebsiella pneumoniae. Nature of the test: Antibacterial activity against carbapenem-resistant Klebsiella pneumoniae clinical isolate 8 assessed as reduction in bacterial growth incubated for 16 to 20 hrs by CLSI-based broth microdilution method. It counts as functional. The note with it: time 16-20 hrs. In short, it runs like this: as §1
Test [30] deals with Escherichia coli. Nature of the test: Bactericidal activity against early exponential phase of Escherichia coli ATCC 25922 at 6X MIC measured after 6 hrs by time-kill kinetic assay. It counts as functional, organism-based. The gist of the method: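 An overnight culture was diluted 1:10,000 in MHB and shaken at 225 rpm and 37 °C for 2 h (early exponential phase), then exposed to compound. Samples taken at intervals were centrifuged, resuspended in PBS, plated as tenfold dilutions on MHA and incubated overnight at 37 °C. CFU/mL were counted. Biological replicates were run.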

The structures appear in SMILES notation. Values after ≈ are worked out from the molar mass of the structure shown. Active and inactive are the calls of the source. No cut-off for these calls is given here.

Regarding `CN[C@H](CC(C)C)C(=O)N[C@H]1C(=O)N[C@@H](CC(N)=O)C(=O)N[C@H]2C(=O)N[C@H]3C(=O)N[C@H](C(=O)N[C@H](C(=O)O)c4cc(O)cc(O)c4-c4cc3ccc4O)[C@H](O)c3ccc(c(Cl)c3)Oc3cc2cc(c3O[C@@H]2O[C@H](CO)[C@@H](O)[C@H](O)[C@H]2O[C@H]2C[C@](C)(N)[C@H](O)[C@H](C)O2)Oc2ccc(cc2Cl)[C@H]1O` [VANCOMYCIN], the MIC in test [1] was 64 µg/mL (≈ 44.2 µM); in test [2] it was 64 µg/mL (≈ 44.2 µM); in test [4], > 64 µg/mL; in test [6] it was 2 µg/mL (≈ 1.38 µM); in test [8] it was 64 µg/mL (≈ 44.2 µM); in test [9], > 64 µg/mL. For the same compound, the MIC is > 64 µg/mL in [10]; 64 µg/mL (≈ 44.2 µM) in [11]; > 64 µg/mL in test [12]; > 64 µg/mL in test [15]; > 64 µg/mL in test [16]; > 64 µg/mL in test [17]. The MIC in test [18] was 64 µg/mL (≈ 44.2 µM); in test [19], > 64 µg/mL; in test [21], > 64 µg/mL; in [22], 64 µg/mL (≈ 44.2 µM); in [23] it was > 64 µg/mL; in test [24], 64 µg/mL (≈ 44.2 µM). Further, the MIC is 32 µg/mL (≈ 22.1 µM) in test [25]; > 64 µg/mL in test [26]; 64 µg/mL (≈ 44.2 µM) in test [27]; 64 µg/mL (≈ 44.2 µM) in test [28]; > 64 µg/mL in test [29]. Further, the outcome in test [3], in [5], in test [7], in [13], in test [14] and in test [20] was inactive.

Regarding `CO[C@@]1(NC(=O)[C@H](C(=O)O)c2ccc(O)cc2)C(=O)N2C(C(=O)O)=C(CSc3nnnn3C)CO[C@@H]21`, the outcome in test [30] was inactive.

For orientation: MIC means the least concentration at which growth counts as inhibited.
